Experimental data as given in article PMC6690761 (Bioorganic & medicinal chemistry letters, 2019).

Molecular target: T1, murine PDS (Mus musculus, UniProt Q9R155)
T1 sequence (Q9R155 1-780): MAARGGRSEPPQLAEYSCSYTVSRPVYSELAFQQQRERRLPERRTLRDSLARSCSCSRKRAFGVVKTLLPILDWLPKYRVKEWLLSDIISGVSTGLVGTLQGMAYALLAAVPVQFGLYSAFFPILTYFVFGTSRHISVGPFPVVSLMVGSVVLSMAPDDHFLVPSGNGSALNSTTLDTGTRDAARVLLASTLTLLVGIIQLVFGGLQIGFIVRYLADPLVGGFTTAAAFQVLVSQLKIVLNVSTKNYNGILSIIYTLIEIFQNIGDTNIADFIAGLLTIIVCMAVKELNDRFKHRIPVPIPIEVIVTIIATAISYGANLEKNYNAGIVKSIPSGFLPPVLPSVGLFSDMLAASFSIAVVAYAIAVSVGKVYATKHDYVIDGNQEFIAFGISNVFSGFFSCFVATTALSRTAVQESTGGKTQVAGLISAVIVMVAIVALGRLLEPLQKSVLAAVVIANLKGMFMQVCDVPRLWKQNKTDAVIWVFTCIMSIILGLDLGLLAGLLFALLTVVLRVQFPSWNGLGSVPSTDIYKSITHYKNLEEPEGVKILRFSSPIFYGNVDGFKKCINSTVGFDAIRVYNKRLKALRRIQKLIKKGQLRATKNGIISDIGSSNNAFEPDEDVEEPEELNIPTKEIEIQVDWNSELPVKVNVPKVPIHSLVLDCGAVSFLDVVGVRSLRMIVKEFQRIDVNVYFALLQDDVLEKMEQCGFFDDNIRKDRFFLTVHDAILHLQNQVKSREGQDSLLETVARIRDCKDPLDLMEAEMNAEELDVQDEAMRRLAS
Experiment: functional cell-based assay of PDS-mediated Cl-/I- exchange
Conditions: Fischer rat thyroid cells expressing murine PDS
Outline: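 Fischer rat thyroid cells stably co-expressing murine pendrin and the halide-sensitive fluorescent protein EYFP-H148Q/I152L/F46L. Pendrin-mediated Cl–/I– exchange is followed through this halide-sensing fluorescent reporter. Inhibition is reported as IC50.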

With `CCOC(=O)c1nn(C)c2c1CN(C(=O)Nc1ccc(Cl)cc1)CC2` [Compound 20] the “PDS inhibition activity (in words)” value was “minimal PDS inhibition activity”.

In the case of `Cn1nc(C(=O)O)c2c1CCN(C(=O)Nc1ccc(Cl)cc1)C2` [Compound 21], the “PDS inhibition activity (in words)” value is reported as “minimal PDS inhibition activity”.
